Experimental data published in ChEMBL document CHEMBL3734675, “Synthesis, antimycobacterial and antibacterial activity of fluoroquinolone derivatives containing an 3-alkoxyimino-4-(cyclopropylanimo)methylpyrrolidine moiety” (2015).
≈ marks a conversion by molar mass, not a printed value.

Key:
Assay type in all cases: functional
[1] = tested on: Enterococcus faecium; assay: Antibacterial activity against Enterococcus faecium 14-5 after 18 to 24 hrs by two-fold serial dilution method
Procedure, shortened: (§1)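 Twofold serial dilution in agar media against Gram-positive and Gram-negative strains. Plates incubated at 35 °C for 18–24 h. MIC read as the lowest compound concentration giving complete inhibition of bacterial growth.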

[2] = tested on: Staphylococcus aureus; assay: Antibacterial activity against methicillin-sensitive Staphylococcus aureus 14-1 after 18 to 24 hrs by two-fold serial dilution method; procedure, shortened: as §1
[3] = tested on: Klebsiella pneumoniae; assay: Antibacterial activity against Klebsiella pneumoniae 14-3 after 18 to 24 hrs by two-fold serial dilution method; procedure, shortened: as §1
[4] = tested on: Escherichia coli; assay: Antibacterial activity against Escherichia coli 14-2 after 18 to 24 hrs by two-fold serial dilution method; procedure, shortened: as §1
[5] = tested on: Escherichia coli; assay: Antibacterial activity against extended-spectrum beta-lactamase producing Escherichia coli 14-2 after 18 to 24 hrs by two-fold serial dilution method; procedure, shortened: as §1
[6] = tested on: Escherichia coli; assay: Antibacterial activity against extended-spectrum beta-lactamase producing Escherichia coli 14-1 after 18 to 24 hrs by two-fold serial dilution method; procedure, shortened: as §1
[7] = tested on: Klebsiella pneumoniae; assay: Antibacterial activity against Klebsiella pneumoniae 14-2 after 18 to 24 hrs by two-fold serial dilution method; procedure, shortened: as §1
[8] = tested on: Pseudomonas aeruginosa; assay: Antibacterial activity against Pseudomonas aeruginosa ATCC 27853 after 18 to 24 hrs by two-fold serial dilution method; procedure, shortened: as §1
[9] = tested on: Klebsiella pneumoniae; assay: Antibacterial activity against extended-spectrum beta-lactamase producing Klebsiella pneumoniae 14-19 after 18 to 24 hrs by two-fold serial dilution method; procedure, shortened: as §1
[10] = tested on: Klebsiella pneumoniae; assay: Antibacterial activity against extended-spectrum beta-lactamase producing Klebsiella pneumoniae 14-17 after 18 to 24 hrs by two-fold serial dilution method; procedure, shortened: as §1
[11] = tested on: Staphylococcus aureus; assay: Antibacterial activity against methicillin-sensitive Staphylococcus aureus 14-3 after 18 to 24 hrs by two-fold serial dilution method; procedure, shortened: as §1
[12] = tested on: Streptococcus pneumoniae; assay: Antibacterial activity against methicillin-resistant Streptococcus pneumoniae ATCC 19615 after 18 to 24 hrs by two-fold serial dilution method
Procedure, shortened: (§2)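 Agar media, standard twofold serial dilution. MIC is the lowest concentration giving complete inhibition of bacterial growth after incubation at 35 °C for 18–24 h. Ciprofloxacin and levofloxacin were run as comparators.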

[13] = tested on: Pseudomonas aeruginosa; assay: Antibacterial activity against Pseudomonas aeruginosa 14-14 after 18 to 24 hrs by two-fold serial dilution method; procedure, shortened: as §1
[14] = tested on: Pseudomonas aeruginosa; assay: Antibacterial activity against Pseudomonas aeruginosa 14-15 after 18 to 24 hrs by two-fold serial dilution method; procedure, shortened: as §1
[15] = tested on: Klebsiella pneumoniae; assay: Antibacterial activity against Klebsiella pneumoniae 14-4 after 18 to 24 hrs by two-fold serial dilution method; procedure, shortened: as §1
[16] = tested on: Klebsiella pneumoniae; assay: Antibacterial activity against extended-spectrum beta-lactamase producing Klebsiella pneumoniae 14-18 after 18 to 24 hrs by two-fold serial dilution method; procedure, shortened: as §1
[17] = tested on: Enterococcus faecalis; assay: Antibacterial activity against Enterococcus faecalis 14-1 after 18 to 24 hrs by two-fold serial dilution method; procedure, shortened: as §1
[18] = tested on: Escherichia coli; assay: Antibacterial activity against Escherichia coli 14-1 after 18 to 24 hrs by two-fold serial dilution method; procedure, shortened: as §1
[19] = tested on: Staphylococcus epidermidis; assay: Antibacterial activity against methicillin-resistant Staphylococcus epidermidis 14-22 after 18 to 24 hrs by two-fold serial dilution method; procedure, shortened: as §2
[20] = tested on: Pseudomonas aeruginosa; assay: Antibacterial activity against Pseudomonas aeruginosa 14-16 after 18 to 24 hrs by two-fold serial dilution method; procedure, shortened: as §1
[21] = tested on: Staphylococcus epidermidis; assay: Antibacterial activity against methicillin-sensitive Staphylococcus epidermidis 14-2 after 18 to 24 hrs by two-fold serial dilution method; procedure, shortened: as §1
[22] = tested on: Staphylococcus aureus; assay: Antibacterial activity against Staphylococcus aureus CMCC 26003 after 18 to 24 hrs by two-fold serial dilution method; procedure, shortened: as §1
[23] = tested on: Staphylococcus epidermidis; assay: Antibacterial activity against methicillin-resistant Staphylococcus epidermidis 14-21 after 18 to 24 hrs by two-fold serial dilution method; procedure, shortened: as §2
[24] = tested on: Klebsiella pneumoniae; assay: Antibacterial activity against Klebsiella pneumoniae 14-1 after 18 to 24 hrs by two-fold serial dilution method; procedure, shortened: as §1
[25] = tested on: Staphylococcus aureus; assay: Antibacterial activity against methicillin-sensitive Staphylococcus aureus 14-4 after 18 to 24 hrs by two-fold serial dilution method; procedure, shortened: as §1
[26] = tested on: Staphylococcus epidermidis; assay: Antibacterial activity against methicillin-resistant Staphylococcus epidermidis 14-37 after 18 to 24 hrs by two-fold serial dilution method; procedure, shortened: as §2
[27] = tested on: Staphylococcus epidermidis; assay: Antibacterial activity against methicillin-resistant Staphylococcus epidermidis 14-39 after 18 to 24 hrs by two-fold serial dilution method; procedure, shortened: as §2
[28] = tested on: Escherichia coli; assay: Antibacterial activity against Escherichia coli ATCC 25922 after 18 to 24 hrs by two-fold serial dilution method; procedure, shortened: as §1
[29] = tested on: Pseudomonas aeruginosa; assay: Antibacterial activity against Pseudomonas aeruginosa 14-9 after 18 to 24 hrs by two-fold serial dilution method; procedure, shortened: as §1
[30] = tested on: Enterococcus faecalis; assay: Antibacterial activity against Enterococcus faecalis 14-2 after 18 to 24 hrs by two-fold serial dilution method; procedure, shortened: as §1
[31] = tested on: Staphylococcus aureus; assay: Antibacterial activity against methicillin-resistant Staphylococcus aureus 14-5 after 18 to 24 hrs by two-fold serial dilution method; procedure, shortened: as §2
[32] = tested on: Mycobacterium tuberculosis; assay: Antimycobacterial activity against Mycobacterium tuberculosis H37Rv ATCC 27294 incubated for 7 days by microplate Alamar Blue assay; conditions: H37Rv ATCC 27294, 168 h
Procedure, shortened: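 Fluorescence read-out. MIC is the lowest concentration that reduces fluorescence by at least 90% relative to the mean of replicate bacterium-only controls. Isoniazid and rifampicin were included as reference drugs.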

[33] = tested on: Enterococcus faecium; assay: Antibacterial activity against Enterococcus faecium 14-2 after 18 to 24 hrs by two-fold serial dilution method; procedure, shortened: as §1
[34] = tested on: Enterococcus faecium; assay: Antibacterial activity against Enterococcus faecium 14-6 after 18 to 24 hrs by two-fold serial dilution method; procedure, shortened: as §1
[35] = tested on: Staphylococcus aureus; assay: Antibacterial activity against methicillin-resistant Staphylococcus aureus 14-4 after 18 to 24 hrs by two-fold serial dilution method; procedure, shortened: as §2

With `CO/N=C1/CN(c2c(F)cc3c(=O)c(C(=O)O)cn(C4CC4)c3c2OC)CC1CNC1CC1` (centres undefined) the MIC [1] was > 128 µg/mL, the MIC [2] was > 128 µg/mL and the MIC [3] was > 128 µg/mL. For the same molecule, the MIC [4] was > 128 µg/mL, the MIC [5] was > 128 µg/mL and the MIC [6] was 128 µg/mL (≈ 279 µM). The MIC [7] was > 128 µg/mL, the MIC [8] was 128 µg/mL (≈ 279 µM) and the MIC [9] was > 128 µg/mL. For the same molecule, the MIC [10] was > 128 µg/mL, the MIC [11] was > 128 µg/mL and the MIC [12] was 64 µg/mL (≈ 140 µM). The MIC [13] was 128 µg/mL (≈ 279 µM), the MIC [14] was 128 µg/mL (≈ 279 µM) and the MIC [15] was > 128 µg/mL. For the same molecule, the MIC [16] was > 128 µg/mL, the MIC [17] was > 128 µg/mL and the MIC [18] was > 128 µg/mL. For the same molecule, the MIC [19] was > 128 µg/mL, the MIC [20] was 128 µg/mL (≈ 279 µM) and the MIC [21] was > 128 µg/mL. For the same molecule, the MIC [22] was 8 µg/mL (≈ 17.4 µM), the MIC [23] was > 128 µg/mL and the MIC [24] was > 128 µg/mL. For the same molecule, the MIC [25] was > 128 µg/mL, the MIC [26] was > 128 µg/mL and the MIC [27] was > 128 µg/mL. It also gave an MIC [28] of 32 µg/mL (≈ 69.8 µM), an MIC [29] of 128 µg/mL (≈ 279 µM) and an MIC [30] of 64 µg/mL (≈ 140 µM). The MIC [31] was > 128 µg/mL, the MIC90 [32] was > 32 µg/mL and the MIC [33] was > 128 µg/mL. The MIC [34] was > 128 µg/mL.
With `CCO/N=C1/CN(c2nc3c(cc2F)c(=O)c(C(=O)O)cn3C2CC2)CC1(C)CNC1CC1` (centres undefined) the MIC [1] was 8 µg/mL (≈ 17.5 µM), the MIC [2] was 0.25 µg/mL (≈ 0.546 µM) and the MIC [3] was 128 µg/mL (≈ 280 µM). The MIC [4] was > 128 µg/mL, the MIC [5] was > 128 µg/mL and the MIC [6] was 32 µg/mL (≈ 69.9 µM). For the same molecule, the MIC [7] was 64 µg/mL (≈ 140 µM), the MIC [8] was 32 µg/mL (≈ 69.9 µM) and the MIC [9] was 64 µg/mL (≈ 140 µM). The MIC [10] was 64 µg/mL (≈ 140 µM), the MIC [11] was 0.5 µg/mL (≈ 1.09 µM) and the MIC [12] was 0.25 µg/mL (≈ 0.546 µM). For the same molecule, the MIC [13] was 128 µg/mL (≈ 280 µM), the MIC [14] was 64 µg/mL (≈ 140 µM) and the MIC [15] was > 128 µg/mL. The MIC [16] was 64 µg/mL (≈ 140 µM), the MIC [17] was 16 µg/mL (≈ 35 µM) and the MIC [18] was > 128 µg/mL. It also gave an MIC [19] of 4 µg/mL (≈ 8.74 µM), an MIC [20] of 32 µg/mL (≈ 69.9 µM) and an MIC [21] of 8 µg/mL (≈ 17.5 µM). The MIC [22] was < 0.008 µg/mL, the MIC [23] was 4 µg/mL (≈ 8.74 µM) and the MIC [24] was 64 µg/mL (≈ 140 µM). It also gave an MIC [25] of 0.25 µg/mL (≈ 0.546 µM), an MIC [26] of 2 µg/mL (≈ 4.37 µM) and an MIC [35] of 4 µg/mL (≈ 8.74 µM). For the same molecule, the MIC [27] was 4 µg/mL (≈ 8.74 µM), the MIC [28] was 1 µg/mL (≈ 2.19 µM) and the MIC [29] was 32 µg/mL (≈ 69.9 µM). The MIC [30] was 0.125 µg/mL (≈ 0.273 µM), the MIC [31] was 4 µg/mL (≈ 8.74 µM) and the MIC90 [32] was < 0.25 µg/mL. It also gave an MIC [33] of 4 µg/mL (≈ 8.74 µM) and an MIC [34] of 4 µg/mL (≈ 8.74 µM).
